The record followed here is the RNAGym collection of RNA variant scans (doi:10.1126/science.aae0568).

The labels stand for the following.
B1: tRNA (parent)
chain: GUUCCGUUGGCGUAAUGGUAACGCGUCUCCCUCCUAAGGAGAAGACUGCGGGUUCGAGUCCCGUACGGAACG

Fewer inactive variants are shown than the library holds.

In this data set the parent is B1. The data set is described as follows: yeast fitness relative to wild type (ratio to wild type); higher = fitter; tRNA-Arg(CCU), competitive growth, 37 C, YPD. Summed up:
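Gene amplicons from the start population and from each of six end populations were read by 100-nucleotide paired-end sequencing. Those end populations came from pooled Saccharomyces cerevisiae strains carrying tRNA-Arg(CCU) gene variants at the native locus, competed in YPD at 37°C for 24 hours. Fitness relative to wild type was worked out from changes in genotype frequencies. Genotypes needed ≥ 100 starting reads, and estimates < 0.5 were set to 0.5.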
Regarding GUUCUGCUGGCGUAUUGGUAACGCGUCUCCCUCCUAAGGUGAAGACUGCGGGUUCGAGACCCGUUCGAAACG, the yeast fitness came out at 0.542.
Then GUUCUGUUGGCGUAAUGGUAACGCGUCUCCCUCCUAAGGAGAAGACUGCGGCUUCGAGUCCCGUACGGAACG, with 0.622; and GUUCUGUUGGCGUAAUGGUAACGCGUCUCCCUCCUAAGGAGAAGACUGCGGGUUCAAGGCCCGUACGGAACG, with 0.516.
The same measure for GUUCUGUUGGCGUAAUGGUAACGCGUCUCCCUCCUAAGGAGAAGACUGCGGGUUCGACUCCCGUAGGGAACG: at most 0.5; for GUUCUGUUGGCGUAAUGGUAACGCGUCUCCCUCCUAAGGAGAAGACUGCGGGUUCCAGUCCCGUGCGGAACG: 0.536.
The same measure for GUUCUGUUGGCGUAAUGGUAACGCGUCUCCCUCCUAAGGAGAAGACUGCGGGUUCCUGUCCCGUACGGAACG: at most 0.5; for GUUCUGUUGGCGUAAUGGUAACGCGUCUCCCUCCUAAGGAGAAGACUGCGGGUUCAAGUCCCGUACGCUACG: at most 0.5; for GUUCUGUUGGCGUAAUGGUAACGCGUCUCCCUCCUAAGGAGAAGACUGCGCGUUCCAGUCCCGUACGGAACG: at most 0.5.
Turning to GUUCUGUUGGCGUAAUGGUAACGCGUCUCCCUCCUAAGGAGAAGACUGCGCGUUCCAGUCCCGUACGGUACG, the yeast fitness is at most 0.5.
The same measure for GUUCUGUUGGCGUAAUGGUAACGCGUCUCCCUCCUAAGGAGAAGACUGCGGGUUCGACCCCCGUACGGAACG: 0.675; for GUUCUGAUGGCGUAAUGGUAACGCGUCUCCCUCCUAAGCAGAAGACUGUGGGUUCGAGUCCCGUACGGAACG: at most 0.5; for GUUCUGGUGGCGUAAUGGUAACGCGUCUCACUCCUAAGGAGAAGACUGCGGGUUCGAGUCCCGUACGGAACG: 0.93.
Then GUUCUGUUGGCGUAAUGGUAACGCGUCUCCCUCCUAAGGAGAACACUGUGGGUUCGAGUCCCGGACAGAACG, with 0.51; and GUUCUGUUGGCGUAAUGGUAACGCGUCUCCCUCCUAAGGAGAAGACUGCGGGUUCGACUCCCGUACGGAACG, with 1.
Then GUUCUGUUGGCGUAAUGGUAACGCGUCUCCCUCCUAAGGAGAAGACUGCGGGUUCGAAUCCCGUACGGAACG, with 0.88.
With GUUCUGUUGGCGUAAUGGUAACGCGUCUCCCUCCUAAGGAGAAGACUGCGGGUUCAAGUCCCGUACGGAACG, the yeast fitness was 0.937.
The same measure for GUUCUGUUGGCGUAAUGGUAACGCGUCUCCCUCCUAAGGAGAAGACUGCGGGUUCCAGUCCCGUACGGAACG: 0.651.
Regarding GUUCUGUUGGCGUAAUGGUAACGCGUCUCCCUCCUAAGGAGAACACUGCGGGUUCGAGUCCCCUACGGAACG, the yeast fitness was found to be 0.686.
On to GUUCUGCUGACGUAAUGGUAACGCGUCUCCCUCAUAAGGAGAAGACUGCGGGUUCGAGUCCCAUACGGAACG, for which the yeast fitness was at most 0.5.
Then GUUCUGAUGGCGUAAUGGUAACGCGACUCCCUCCUAAGCAGAAGACUGCGGGUUCGAGUCCCGUACGGAACG, with at most 0.5.
As for GUUCUGUUGGCGUAAUGGUAACGCGUCUCCCUCCUAAGGAGAAGACUUCGGGUUCGAGUCCCGUACGGACCG, the yeast fitness was 0.707.
Then GUUCUGCUGGCGUAAUGGUAACGCGUCUCCCUCCUAAAGAGAAGGCUACGGGUUCGAGUCCCGUACAGAACG, with at most 0.5; and GUUCUGUUGGCGUAAUGGUAACGCGUCUCCCUCCUAAGGAGAAGACUGCGGGUUCGAGUCCCGUACGCAACG, with 0.842.
The same measure for GUUCUGUUGGCGUAAUGGUAACGCGUCUCCCUCCUAAGGAGAAGACUGCGGGUUCGAGUCCCGUACGAAACG: 0.969; for GUUCUGUUGGCGUAAUGGUAACGCGUCUCCCUCCUAAGGAGAAGACUGCGGGUUCGAGUCCCGUACGUAACG: 0.88; for GUUCUGUUGGCGUAAUGGUAACGCGUCUCCCUCCUAAGGAGAAGACUGCGCGCUCGAGUCCCGUACGGAACG: at most 0.5.
Then GUUCUGUUGGCGUAAUGGUAACGCGUCUCCCUCCUAAGGAGAAGACUGCGGGUUCGACUCCCGUACGAAACG, with 0.513.
Take GUUCUGUUGGCGUAAUGGUAACGCGUCUCCCUCCUAAGGAGAAGACUGCGGGUUCGAGUCCCGUACAGUACG: the yeast fitness was at most 0.5.
The same measure for GUUCUGUUGGCGUAAUGGUAACGCGUCUCCCUCCUAAGGAGAAGACUGCGAGUUCGAGUCCCGUACGGAACG: 0.798; for GUUCUGUUGGCGUAAUGGUAACGCGUCUCCCUCCUAAGGAGAAGACUGCGCGUUCGCGUCCCGUACGGAACG: at most 0.5.
Then GUUCUGGUGGCGUAAUGGUAACGCGUCUCCCUCCUAAGGAGAAGACUGCGGGUUCGUGUCCCGUACGGAACG, with at most 0.5; and GUUCUGUUGGCGUAAUGGUAACGCGUCUCCCUCCUAAGGAGAAGACUGCGGGUUCCAGUCCCGUUCGGAGCG, with at most 0.5; and GUUCUGGUGGCGUAAUGGUAACGCGUCUCCCUCCUAAGGAGAAGGCUGCGGGUUCGAGUCCCGUACGGACCG, with at most 0.5.
The same measure for GUUCUGAUGGCGUAAUGGUCACGCGUCUCCCUCCUAAGGAGAAGACUGCGGGUUCGAGUCCCGUACGCAACG: at most 0.5.
In the case of GUUCUGGUGGCGUAAUGGUAACGCGUCUCCCUCCUAAGGAGAAGACUGCGGGUUCGAGUCCAGUACGGAACG, the yeast fitness is at most 0.5.
Then GUUCUGUUGGCGUAAUGGUAACGCGUCUCCCUCCUAAGGAGAAGACUGCAGGUUCGAGUCCCGUACGGAACG, with 0.888; and GUUCUGAUGGCGUAAUGUUAACGCGUCACCCUCCUAAGGAGAAGACUGCGGGUUCGAGUCCCGUACGGAACG, with at most 0.5; and GUUCUGGUGGCGUAAUGGUAACGCGUCUCCCUCGUAAGGAGAAAACUGCGGGUUCGAGGCCCGUACGUAACG, with at most 0.5.
